Assay results taken from ChEMBL document CHEMBL4513216, “Probing the Open Global Health Chemical Diversity Library for Multistage-Active Starting Points for Next-Generation Antimalarials” (ACS Infect Dis, 2020).

experiment: Toxicity liver stage against HepG2, at 10uM; format: cell-based; parameters: test concentration 10 uM, cell line HepG2-A16-CD81EGFP; settings: human, HepG2-A16-CD81EGFP cells; read-out: INHIBITION
Outline: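 Uninfected HepG2-A16-CD81EGFP cells, 3 × 10^3 per well, 1536-well, plated on prespotted compound at 10 μM final, parasite-free screening media added to match infected plates; puromycin 10 μM positive, DMSO 0.5% negative; run in parallel with 48 h PbLuc assay at 37 °C, 5% CO2; viability by CellTiter-Glo luminescence, normalized to controls.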

Row | Structure (SMILES) | cytotoxicity at 10 µM [%]
1 | O=C(NC[C@@H]1CCCO1)c1cc(Br)cnc1N1CCCCC1 | -1.69
2 | CN1C(=O)[C@H](OC(N)=O)[C@@H](C(=O)Nc2ccccc2)C12CCNCC2 | 2.73
3 | Cc1c(CC(C#N)C(=O)Nc2cccc(O)c2)cnn1C (stereo unspecified) | 0.781
4 | COc1coc(C(=O)Nc2nc(-c3cccnc3)cs2)cc1=O | 2.66
5 | COC(=O)C1CCCN1Cc1ccco1 (stereo unspecified) | 9.21
6 | CN1CC2(CCN(C(=O)C3CCC3)CC2)COc2ccccc2S1(=O)=O | 10.2
7 | COC(=O)C(NC(=O)Nc1ccc(C(C)=O)cc1)C(C)C (stereo unspecified) | 4.31
8 | CC(C)CCN1CN=C(NS(=O)(=O)c2ccc(F)cc2)NC1 | -3.03
9 | O=C1CSC(c2ccsc2)c2sccc2N1 (stereo unspecified) | 2.19
10 | COCCN1C(=O)[C@]2(CC[C@@H]3CN(C(=O)NC4CCCC4)C[C@@H]32)N=C1C | -8.85
11 | CC(C)NC(=O)N1CCN(S(=O)(=O)C2CC2)CC2(CNC(=O)C2)C1 (stereo unspecified) | 1
12 | O=C1CCOC[C@]2(CN(Cc3ccccc3)C[C@H]2c2cccnc2)N1 | 4.73
13 | CC(=O)N1CCOC(c2ccnc(N(C)C)n2)C1 (stereo unspecified) | 1.62
14 | CC(C)N1CCC(c2cnc(-c3cn[nH]c3)cn2)CC1 | 5.36
15 | O=C(O)c1ccccc1-n1cc(CN2CCOC(c3cc[nH]n3)C2)cn1 (stereo unspecified) | 3.33
16 | CC(=O)NC1CCc2ccc(S(=O)(=O)NCc3ncccc3C)cc21 (stereo unspecified) | 10.4
17 | CNc1ncc(CN2CCCC2c2[nH]ncc2C(=O)N(C)C)cn1 (stereo unspecified) | 2.91
18 | Cc1cc(-c2cccnc2)nc(C2CCCN2S(C)(=O)=O)n1 (stereo unspecified) | 4.36
19 | Cc1cc(C)nc(N2CCC(C(=O)Nc3ccc(C(C)C)cc3)CC2)n1 | -3.02
20 | CC(=O)N1CCCC(c2nccnc2-c2ccc(CO)cc2)C1 (stereo unspecified) | 1.03
21 | COCCCNC(=O)c1ccccc1-n1cc(CN(C)C)cn1 | -22.4
22 | Cc1noc(CNC(=O)c2ccccc2-n2cc(CN)cn2)n1 | -19.6
23 | O=C(Nc1nncs1)C1CSCN1C(=O)C1CCCC1 (stereo unspecified) | 11.3

Row | Structure (SMILES) | cytotoxicity at 10 µM [%]
24 | CSc1cccc(NC(=O)CCC(=O)Nc2nccs2)c1 | -5.05
25 | CCn1cc(S(=O)(=O)Nc2cccnc2-n2cccn2)nc1C | 3.21
26 | COCCN(C(=O)c1cc(C)no1)c1ccc(C#N)cc1 | 6.51
27 | CCN(C)Cc1cccc(CNC(=O)CSCc2ccccn2)c1 | 1.61
28 | Oc1ccc(Br)c(CNc2cccc(-c3nnc[nH]3)c2)c1 | -38.9
29 | O=C(NCc1cccc(F)c1)c1cccc(C(=O)N2CCCC2)n1 | 5.79
30 | Cc1noc(C)c1CN(C)CC1CC(C2CCCCC2)=NO1 (stereo unspecified) | 3.72
31 | CCNC(=O)C1CCCN(c2ccc3ccc(F)cc3n2)C1 (stereo unspecified) | -1.69
32 | CC(Cc1cccc(F)c1)C(=O)NS(=O)(=O)c1ccc(F)cc1 (stereo unspecified) | 5.58
33 | Cc1cc(C2CCCN(Cc3ncc(C)o3)C2)n[nH]1 (stereo unspecified) | 4.63
34 | Cc1cnn(CCNCc2cc(-c3ccccc3)no2)c1 | -3.03
35 | O=C(N1CCSCC1)C1(O)Cc2ccccc2C1 | 6.35
36 | O=S(=O)(CCN1CCCC1Cn1cccn1)c1ccccc1 (stereo unspecified) | -11.9
37 | CCNC(=O)Nc1c(C)cnn1Cc1cc(F)ccc1F | 5.28
38 | CC(CO)CSc1ncnc2[nH]ncc12 (stereo unspecified) | -12.3
39 | CCC(CC)(CCO)CNC(=O)c1ccon1 | 6.27
40 | CCc1nnc2n1CCN(Cc1noc(-c3cccc(C)c3)n1)C2 | 12
41 | O=C(O)c1cc2c(c(S(=O)(=O)N(CCCO)c3ccccc3)c1)CCC2 | 6.58
42 | CN(Cc1ccccc1NCc1cscn1)C(=O)c1cccs1 | 0.503
43 | CN(C(=O)COCc1ccccc1)C1CCN(CC2CCOC2)CC1 (stereo unspecified) | -3.7
44 | CN1CCCC(N2CCN(c3nc4ccccn4c3C#N)CC2)C1 (stereo unspecified) | 1.52
45 | CN1CCCC(N2CCN(c3cc(C(F)(F)F)ccn3)CC2)C1 (stereo unspecified) | 5.12
46 | Cc1cc(C(=O)CN2CCN(c3nccs3)CC2)c(C)n1C1CC1 | 10.6

Row | Structure (SMILES) | cytotoxicity at 10 µM [%]
47 | c1cc(CN2CCN(Cc3ccon3)C3(CCCCC3)C2)no1 | -16.7
48 | N#CCCN(CCN1CCOCC1)Cc1ccc(F)c(Br)c1 | -5.01
49 | O=C(CN1CCSCC1c1ccccc1)N1CCOCC1 (stereo unspecified) | -5.88
50 | Cc1ccc(NC(=O)CNc2cccc3c2CCCC3)c(Br)c1 | 14.8
51 | Cc1nn(C)c(C)c1CNC1CCOc2ccccc21 (stereo unspecified) | 7.75
52 | Cc1nn(C)c(N(C)C)c1CNCC(O)c1ccccc1 (stereo unspecified) | -0.989
53 | CCCn1ccc2ccc(NC(=O)N(C)CCOC)cc21 | 1.31
54 | COCCn1c2c(ccc1=O)CCN(C(=O)C1CC=CC1)CC2 | 4.77
55 | O=C(Nc1cccnc1)[C@H]1CN(Cc2cccs2)C[C@H]2OCC[C@@H]12 | -109
56 | CN1CCN(Cc2cnc3n2CCN(C(=O)c2cnccn2)C3)CC1 | -65.1
57 | CN(C)[C@@H]1CCN(C(=O)c2ccccn2)[C@H]1Cc1cnn(C)c1 | -70
58 | Cc1occc1C(=O)N1CCc2ncnc(C3CCOC3)c2CC1 (stereo unspecified) | -85
59 | OCCC1CN(c2nc(-c3cccnc3)nc3c2CCNCC3)CCO1 (stereo unspecified) | -2.64
60 | CCCOC(=O)N1CCc2cccc(S(=O)(=O)N3CCOCC3)c2C1 | -6.85
61 | Cn1cccc1-c1cc(C(=O)N2CCCCC2c2ccc(F)cc2)[nH]n1 (stereo unspecified) | -2.8
62 | O=C(Cn1ccc2ncccc2c1=O)N1CCSCC1 | -3.06
63 | CC(C)n1cccc1C(=O)N1CC[C@@H](NC(=O)c2ccccn2)[C@H](O)C1 | 2.35
64 | CSCc1noc(-c2nc3c([nH]2)CCCNC3=O)n1 | -2.48
65 | COCCn1cncc1CN1CCCC(C(=O)Cc2ccccc2)C1 (stereo unspecified) | -6.55
66 | Cn1cc(CN(C(=O)C2COc3ccccc3C2)C2CC2)cn1 (stereo unspecified) | 1.81
67 | CCc1nc(CN(C)c2nccc(N3CCCC(O)C3)n2)no1 (stereo unspecified) | 0.324
68 | CNC(=O)[C@@H]1C[C@@H](NC(=O)c2ccc(OC)o2)CN1Cc1sccc1C | 2.29
69 | COCCC1(C(=O)O)CCCN(c2cc(C)c3ccccc3n2)C1 (stereo unspecified) | -38.7

Row | Structure (SMILES) | cytotoxicity at 10 µM [%]
70 | CN(C)C(C(=O)NCCS(=O)(=O)N(C)C)c1cccc(F)c1 (stereo unspecified) | 2.73
71 | CC(C)c1nccc(C2(c3ccccc3Cl)CCNCC2)n1 | 1.93
72 | CN(C)CCCn1ccc(-c2cccc(-c3ccccn3)c2)n1 | -6.02
73 | COc1ccc(F)c(F)c1CN1CC(=O)N(c2ccccc2C)CC1C (stereo unspecified) | -0.121
74 | CCC(=O)c1ccc(OCC(=O)N(C)C(C)c2ccon2)cc1 (stereo unspecified) | 1.71
75 | C=Cc1ccc(C(=O)NC2CCCc3nc(N(C)C)ncc32)cc1 (stereo unspecified) | 8.18
76 | CCC(Nc1cccc(OC)c1)C(=O)N(CCOC)Cc1cnn(C)c1 (stereo unspecified) | -1.28
77 | Cn1c(CCC(=O)N2CCCC3(CC2)CNC(=O)O3)nc2cccnc21 (stereo unspecified) | -3.56
78 | Cc1nc(N2CCN3CCCCC3C2)nc2cc(S(C)(=O)=O)ccc12 (stereo unspecified) | -6.25
79 | CN(Cc1cc2n(n1)CCCNC2)Cc1ccno1 | 2.57
80 | COCCN(Cc1cnn(C)c1)C(=O)C1CCC(=O)N(C2CCCC2)C1 (stereo unspecified) | 6.11
81 | O=C1CC(c2ncc(-c3ccc4c(c3)OCCO4)[nH]2)CN1C1CCCC1 (stereo unspecified) | 10.8
82 | O=C(CCC(F)(F)F)N1CCCC(CO)(CC2CC2)C1 (stereo unspecified) | 2.75
83 | Cc1ccn2c(F)c(C(=O)N3CCC4(CCC(=O)N(C)C4)CC3)nc2c1 | 5.96
84 | CN(CCc1ccccc1)c1cnn(CC(=O)N2CCOCC2)c(=O)c1 | 1.77
85 | CN(C)c1ncc2c(n1)CCCC2NC(=O)c1ccsc1 (stereo unspecified) | 10
86 | CN1CCCNC(=O)C12CCN(C(=O)c1ccc3[nH]cnc3c1)CC2 | -1.16
87 | CCn1cc(CN2CCCn3nc(CNC(=O)N(C)C)cc3C2)cn1 | 6.99
88 | CCN(Cc1nc(COC)no1)C[C@]1(O)CCCN2CCCC[C@@H]21 | -0.124
89 | NCCn1cc(C(=O)NCc2ccccc2-n2cccn2)nn1 | -2.34
90 | Cc1nc(C)n(C2CCCN(C(=O)c3ccc4nccn4c3)C2)n1 (stereo unspecified) | -12
91 | O=C(c1ccc(Cn2ccccc2=O)o1)N1CCSCC1 | -14.8
92 | COc1ncccc1CNC(=O)c1ccc(C)[nH]c1=O | -2.22

Row | Structure (SMILES) | cytotoxicity at 10 µM [%]
93 | Cn1cc(NC(=O)N2CCC(Cc3ccccc3)CC2)ccc1=O | 1.07
94 | O=C(NCCCn1cncn1)N1CCCCCC1 | -7.1
95 | CCCc1nc(C(C)(C)NC(=O)C2CC(=O)N(CC3CC3)C2)no1 (stereo unspecified) | -3.61
96 | CCOC(=O)c1sc2ccsc2c1CNC(=O)C(C)(C)C#N | -4.42
97 | Cc1csc(C2CCCN(C(=O)c3cnc4n[nH]c(C)c4c3)C2)n1 (stereo unspecified) | -9.39
98 | CCc1nc(-c2cncnc2C2CCCNC2)no1 (stereo unspecified) | 1.73
99 | O=S1(=O)CCC(NCCn2cncc2-c2ccc3c(c2)CCCO3)C1 (stereo unspecified) | 2.97
100 | Cc1cc(C2CCNCC2)nc(-c2ccsc2)n1 | -1.97
101 | COCC1CN(c2ccc(C)nn2)Cc2cnn(C)c21 (stereo unspecified) | 11.7
102 | c1cncc(OC[C@]23COC[C@H]2CN(C2CCC2)C3)c1 | 4.64
103 | CN1C(Cn2cccn2)C[C@@H]2CN(Cc3ccccn3)CC[C@@H]21 (stereo partly specified) | 0.763
104 | COc1ccc(CN(Cc2ccco2)Cc2[nH]cnc2C)c(OC)c1 | -1.57
105 | CC(C)CN1C(=O)C2(CCN(Cc3cccs3)C2)c2ccccc21 (stereo unspecified) | 10.1
106 | Cc1ccccc1CC(=O)N1C[C@@H]2COC[C@]2(CN(C)C)C1 | 3.79
107 | O=C(N1CCCC1)N1CCc2onc(COc3cccnc3)c2C1 | -75.6
108 | CCCS(=O)(=O)N1CCOCC2(CCN(c3ccccn3)C2)C1 (stereo unspecified) | 2.42
109 | Cc1c(C2CCCN(C(=O)c3ccncc3)C2)n2c(nc1=O)CCC2 (stereo unspecified) | -21.8
110 | O=C(c1ccccn1)N1C[C@H]2CC[C@@H](C1)N(C(=O)c1ccsc1)C2 | 3.88
111 | CC(C)CNC(=O)[C@H]1C[C@H]2CN(C(=O)NCCc3ccccc3)C[C@@H]1O2 | 1.22
